Tests used:
[1] = molecular target: Glutamate receptor ionotropic, NMDA 1 (Rattus norvegicus) (UniProt P35439); test: (§1) Percent Inhibition by displacing [3H]glycine of N-methyl-D-aspartate glutamate receptor 1 in rat cortical membranes; format: cell membranes; parameters: concentration or dose not given beside the values; settings: Membrane; concentration not given here
[2] = organism: Mus musculus; test: Concentration that inhibits by 50% depolarization induced by 5M AMPA; format: functional
Summary of the method: (§2)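 Cortical wedge preparation (per Mannaioni et al.). AMPA or NMDA (5 μM) applied for 2 min every 15 min until control peaks were stable, then wedges continuously superfused with antagonist while agonist pulses continued. Afterwards, washout with antagonist-free Krebs and agonist applied every 15 min for 30-60 min to confirm recovery. dc potential between two compartments recorded via Ag/AgCl electrodes. IC50 derived against control peaks; mean ± SEM, n = 4.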

[3] = molecular target: Glutamate receptor ionotropic, kainate (Rattus norvegicus) (UniProt P22756+Q01812+P42260+P42264+Q63273); test: Percent Inhibition of specific [3H]KA binding to Ionotropic glutamate receptor in rat cortical membranes.; format: cell membranes; parameters: concentration or dose not given beside the values; settings: Membrane; concentration not given here
Summary of the method: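 Membranes resuspended (0.5 mg protein/mL) in 0.05 M Tris-citrate, pH 7.4, preincubated at 37 °C for 30 min, then washed three times in ice-cold buffer. Binding run on ice for 60 min with 5 nM [3H]kainate; nonspecific binding defined with 1 mM glutamate. Separation by GF/C filtration.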

[4] = molecular target: T1, Glutamate receptor ionotropic, AMPA (Rattus norvegicus, UniProt P19490+P19491+P19492+P19493); test: Displacement of [3H]AMPA from Ionotropic glutamate receptor AMPA in rat cortical membranes.; format: cell membranes, Membrane
[5] = organism: Mus musculus; test: Concentration that inhibits by 50% depolarization induced by 5M NMDA; format: functional; summary of the method: as §2
[6] = molecular target: T2, Glutamate receptor ionotropic, NMDA 1 (Rattus norvegicus, UniProt P35439); test: Displacement of [3H]glycine from N-methyl-D-aspartate glutamate receptor 1 in rat cortical membranes; format: cell membranes, Membrane
[7] = molecular target: Glutamate NMDA receptor; test: Inhibition of stimulated [3H](+)-MK-801 binding to N-methyl-D-aspartate glutamate receptor in rat cortical membranes incubated with 10 uM glutamate and 0.1 uM glycine.
[8] = molecular target: Glutamate receptor ionotropic, AMPA (Rattus norvegicus) (UniProt P19491+P19492+P19493+P19490); test: Percent Inhibition by displacing [3H]AMPA from Ionotropic glutamate receptor AMPA specific binding sites in rat cortical membranes; format: cell membranes; parameters: concentration or dose not given beside the values; settings: concentration not given here
[9] = molecular target: T1, Glutamate receptor ionotropic, AMPA; test: Inhibition by displacing [3H]AMPA from Ionotropic glutamate receptor AMPA specific binding sites in rat cortical membranes; format: cell membranes
[10] = molecular target: T2, Glutamate receptor ionotropic, NMDA 1; test: Inhibition by displacing [3H]-Glycine of N-methyl-D-aspartate glutamate receptor 1 in rat cortical membranes; format: cell membranes, Membrane
[11] = molecular target: Glutamate receptor ionotropic, kainate; test: Inhibition of specific binding […] by displacing [3H]KA, from specific binding sites of Ionotropic glutamate receptor ionotropic kainate in rat cortical membranes; format: cell membranes, Membrane
Summary of the method: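 Rat cortical membranes preincubated at 0.5 mg protein/mL in 0.05 M Tris-citrate pH 7.4, 37 °C for 30 min, then washed thrice in ice-cold buffer. Binding on ice for 60 min with 5 nM [3H]kainate, 0.2-0.3 mg protein per assay. Nonspecific binding defined with 1 mM glutamate. Filtration separation.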

[12] = molecular target: T2, Glutamate receptor ionotropic, NMDA 1; test: as §1; format: cell membranes, Membrane

| SMILES | inhibition [1] [%] | inhibition [3] [%] | Ki [4] [µM] | Ki [6] [µM] | inhibition [8] [%] | further results |
| --- | --- | --- | --- | --- | --- | --- |
| CCOC(=O)c1cc2c3cc(-n4cnnc4)c(Cl)cc3nc(O)n2n1 | 18 | 38 | 0.87 |  |  | IC50 [2]: 1.75 µM; IC50 [5]: > 50 µM |
| COC(=O)C1=NN2C(=O)Nc3ccccc3C2C1 (stereo not given) | 40 | 0 |  |  | 29 |  |
| CCOC(=O)c1cc2c3cc(N)ccc3nc(O)n2n1 | 30 | 30 |  |  | 27 |  |
| O=C(O)c1cc2c3cc(-n4cnnc4)c(Cl)cc3[nH]c(=O)n2n1 |  |  | 0.14 |  |  | IC50 [5]: 20 µM |
| O=Cc1ccn(-c2cc3c(cc2Cl)nc(O)n2nc(C(=O)O)cc32)c1 |  |  |  |  |  | IC50 [2]: 0.5 µM; Ki [9]: 0.27 µM; Ki [10]: 8.2 µM; IC50 [5]: 25 µM; IC50 [11]: 5.5 µM |
| O=C(O)c1nc2c(=O)[nH]c3cc(Cl)c(-n4cnnc4)cc3n2n1 [TQX-173] |  |  |  |  |  | Ki [10]: 33.5 µM |
| CCOC(=O)c1cc2c3ccccc3nc(O)n2n1 |  | 12 |  |  |  |  |
| O=C(O)c1cc2c3cc([N+](=O)[O-])c(Cl)cc3[nH]c(=O)n2n1 |  |  | 0.74 |  |  | Ki [12]: 1.1 µM; IC50 [11]: 23 µM |
| O=C(O)c1cc2c3cc([N+](=O)[O-])ccc3nc(O)n2n1 | 35 | 24 | 26 |  |  |  |
| COC(=O)C1=NN2C(=O)Nc3cc(Cl)c(Cl)cc3C2C1 (stereo not given) |  | 9 | 8.5 | 4 |  |  |
| O=C(O)c1cc2c3cc(Cl)c(Cl)cc3[nH]c(=O)n2n1 |  |  | 2.4 | 0.16 |  | IC50 [11]: 41 µM |
| CCOC(=O)c1cc2c3ccc(Cl)cc3nc(O)n2n1 |  | 15 |  |  |  |  |
| CCOC(=O)c1cc2n(n1)C(C(=O)O)Nc1cc(Cl)ccc1-2 (stereo not given) | 5 | 1 |  |  | 6 |  |
| CCOC(=O)c1cc2c3cc(N)c(Cl)cc3nc(O)n2n1 | 40 | 11 |  |  | 33 |  |
| O=C(O)c1cc2c3ccc(Cl)cc3nc(O)n2n1 |  |  | 2.3 | 0.48 |  | IC50 [11]: 60 µM |

Further lines, with some results ahead:

| inhibition [1] [%] | inhibition [3] [%] | Ki [4] [µM] | Ki [6] [µM] | inhibition [8] [%] | SMILES | further results |
| --- | --- | --- | --- | --- | --- | --- |
|  |  | 72 | 26.5 |  | CCOC(=O)c1cc2c3ccc(Cl)cc3[nH]c(=O)n2n1 |  |
|  | 26 | 12.4 | 1.41 |  | O=C(O)c1cc2c3ccccc3nc(O)n2n1 | IC50 [7]: 10.4 µM |
|  |  | 42 | 33.3 |  | CCOC(=O)c1cc2c3ccccc3[nH]c(=O)n2n1 |  |
|  | 10 |  | 1.3 | 42 | COC(=O)c1cc2c3cc(Cl)c(Cl)cc3nc(O)n2n1 |  |
|  | 3 | 17.3 | 10.6 |  | COC(=O)C1=NN2C(=O)Nc3cc(Cl)ccc3C2C1 (stereo not given) |  |
|  | 17 | 2.65 |  |  | O=C(O)C1=NN2C(=O)Nc3cc(Cl)c(Cl)cc3C2C1 (stereo not given) | Ki [10]: 0.19 µM |
|  | 23 |  |  |  | CCOC(=O)c1cc2c3cc([N+](=O)[O-])c(Cl)cc3nc(O)n2n1 |  |
|  | 20 | 7.2 | 0.24 |  | O=C(O)C1=NN2C(=O)Nc3cc(Cl)ccc3C2C1 (stereo not given) |  |
|  | 29 |  |  |  | CCOC(=O)c1cc2c3cc(-n4ccc(C=O)c4)c(Cl)cc3nc(O)n2n1 | IC50 [2]: 1 µM; Ki [9]: 1.4 µM; Ki [10]: 57 µM; IC50 [5]: > 50 µM |
|  |  | 8.2 | 10.6 |  | CCOC(=O)c1cc2c3cc([N+](=O)[O-])c(Cl)cc3[nH]c(=O)n2n1 |  |
|  |  | 96 | 2 |  | O=C(O)C1=NN2C(=O)Nc3ccccc3C2C1 (stereo not given) | IC50 [11]: 19.5 µM |
| 15 | 0 |  |  | 12 | CCOC(=O)c1cc2n(n1)C(C(=O)O)Nc1ccccc1-2 (stereo not given) |  |
| 25 | 13 |  |  | 7 | O=C(O)c1cc2n(n1)C(C(=O)O)Nc1cc(Cl)ccc1-2 (stereo not given) |  |
| 35 | 11 |  |  | 0 | O=C(O)c1cc2n(n1)C(C(=O)O)Nc1ccccc1-2 (stereo not given) |  |
| 15 | 4 |  |  | 27 | CCOC(=O)c1cc2c3cc([N+](=O)[O-])ccc3nc(O)n2n1 |  |

Reference: ChEMBL document CHEMBL1135729, “Synthesis and biological evaluation of a new set of pyrazolo[1,5-c]quinazoline-2-carboxylates as novel excitatory amino acid antagonists” (J Med Chem, 2002)
